From ChEMBL document CHEMBL5036331 (J Med Chem, 2021)
Values after ≈ are worked out from the molar mass of the structure shown.

Columns and labels:
[1] = Clearance in Wistar-Han rat hepatocytes at 1 uM measured for 2 to 90 mins by LC-MS/MS; type: ADME, cell-based, Hepatocyte; settings: Wistar-Han, time 2-90 min
[2] = Metabolic stability in Wistar-Han rat hepatocytes at 1 uM measured for 2 to 90 mins by LC-MS/MS; type: ADME, cell-based, Hepatocyte; settings: time 2-90 min
[3] = Aqueous solubility of the compound at pH 6.5 for 24 hrs by HPLC-MS/MS; type: physicochemical
MOLM-13 = assay: cells; type: functional, cell-based; settings: Homo sapiens, MOLM-13, 96 h
A2780 = assay: cells; type: functional, cell-based; settings: Homo sapiens, A2780, 96 h
[4] = Apparent permeability of the compound across apical side to basolateral side in human CaCo-2 cells at 2 uM incubated for 2 hrs; type: ADME, cell-based
Procedure, shortened: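 Caco-2 monolayers with TEER of at least 400 Ω·cm². Compound (predissolved in DMSO) added apically or basolaterally at a final 2 μM and incubated 2 h at 37 °C, in triplicate. Both compartments were sampled before and after, MeOH-precipitated and analysed by LC–MS/MS. Papp = (Vr/P0)(1/S)(P2/t).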

[5] = Efflux ratio of apparent permeability across basolateral to apical side over apical to basolateral side in human Caco2 cells at 2 uM incubated for 2 hrs; settings: Caco-2

With `COc1cc(F)ccc1-c1nc(Nc2cc(F)c(F)c(CS(C)(=N)=O)c2)ncc1F` (stereo unspecified) the CLhep predicted at 1 µM [1] was 2.5 L/h/kg and the Stability [2] was “Stable”.

A CLhep predicted at 1 µM [1] of 1.7 L/h/kg and a solubility at 24 h [3] of 0.024 mg/mL (≈ 56.8 µM) were found for `COc1cc(F)ccc1-c1nc(Nc2cc(F)cc(CS(C)(=N)=O)c2)ncc1F` (stereo in doubt; 9) in this work.

An IC50 (MOLM-13) of 0.042 µM and an IC50 (A2780) of 0.052 µM were found for `COc1cc(F)ccc1-c1cc(Nc2cc(C[S@](C)(=N)=O)ccn2)ncc1F` in this work.

A CLhep predicted at 1 µM [1] of 2.3 L/h/kg and a solubility at 24 h [3] of 0.005 mg/mL (≈ 11.5 µM) were found for `COc1cc(CS(C)(=N)=O)cc(Nc2ncc(F)c(-c3ccc(F)cc3OC)n2)c1` (stereo unspecified) in this work.

A Papp A→B at 2 h, 2 µM [4] of 23 nm/s, a CLhep predicted at 1 µM [1] of 1.1 L/h/kg and an efflux ratio at 2 h, 2 µM [5] of over 10 were found for `COc1cc(F)ccc1-c1nc(Nc2cncc(CS(C)(=N)=O)c2)ncc1F` (stereo unspecified) in this work. The IC50 (A2780) was 0.046 µM and the solubility at 24 h [3] was 0.103 mg/mL (≈ 254 µM).

A CLhep predicted at 1 µM [1] of 1.1 L/h/kg, an IC50 (A2780) of 0.226 µM and a solubility at 24 h [3] of 0.294 mg/mL (≈ 632 µM) were found for `COc1cc(F)ccc1-c1nc(Nc2cc(F)cc(CS(=N)(=O)CCCN)c2)ncc1F` (stereo unspecified) in this work.
